OX1R antag-1: OX1R (human) antagonism. inhibition, % at 6.6 µM. OX1R-expressing cells, FRET antagonist read-out. 1.8% of 330,000 active; in the data active = inhibition mostly above about 38%, no sharp cut-off; inactive = mostly below about 40%
TAAR1 antag: human TAAR1 antagonism. Q96RJ0. CHO RD-HGA16 TAAR1, Fluo-8 calcium fluorescence, antagonist. inhibition, % at 3 µM. 1.5% of 360,000 active. AID 624466;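 active = inhibition above a per-plate cutoff, the mean inhibition of test compounds on that plate plus 3 SD, cut at about 49% in these data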
Target sequence (Q96RJ0 whole entry, looked up): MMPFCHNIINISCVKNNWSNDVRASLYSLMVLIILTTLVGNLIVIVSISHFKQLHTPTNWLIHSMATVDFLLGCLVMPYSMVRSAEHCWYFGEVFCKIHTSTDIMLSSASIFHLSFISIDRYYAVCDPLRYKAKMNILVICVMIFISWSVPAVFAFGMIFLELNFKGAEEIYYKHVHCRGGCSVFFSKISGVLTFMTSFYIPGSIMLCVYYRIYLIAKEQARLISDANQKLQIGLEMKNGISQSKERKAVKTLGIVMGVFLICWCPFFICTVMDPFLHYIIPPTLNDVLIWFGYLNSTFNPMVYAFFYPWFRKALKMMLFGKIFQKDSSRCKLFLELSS
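Material: CHO RD-HGA16 cells bearing hTAAR1; compound dosing: one-point dosing, 3 µM nominal final; schedule: dye loading 75 min at 37 °C, then 30 min room temperature; measured by: calcium fluorescence with Fluo-8; control set: vehicle and agonist controls; replication: n of 1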
TAAR1 ag: human TAAR1 agonism. Q96RJ0. CHO RD-HGA16 TAAR1, Fluo-8 calcium fluorescence; vehicle wells 0%, saturating PEA agonist 100%. activation, % at 3 µM. 0.99% of 360,000 active;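 active = activation above the mean activation of all test compounds in the run plus 3 SD, cut at about 38% in these data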
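Test system: RD-HGA16 (CHO) cells co-expressing Gα16 and hTAAR1 / Benchmarks: DMSO vehicle as 0%, PEA at EC100 as 100% / Repeats: no replicates (n 1) / Measure: % activation from peak over basal fluorescence ratio, DMSO-to-PEA scaled / Timing: 17-24 h plating, Fluo-8 75 min 37 °C, 30 min RT / Technique: kinetic Fluo-8 calcium fluorescence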
CHO parental Ca: counter-screen: ATP calcium response change in parental CHO cells | 0.63% of 330,000 active | inhibition, % at 5.6 µM | parental CHO-K1, ATP-induced calcium, Fluo-8 fluorescence | AID 463079;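 active = inhibition above that plate's mean sample inhibition plus 3 SD, cut at about 26% in these data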
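Test system: untransfected parental CHO cell line; also added: ATP stimulus; dosing: 5.6 µM, single dose; signal: calcium-sensitive Fluo-8 fluorescence; measure: percent inhibition of ATP-evoked calcium rise, normalized to controls; benchmarks: low control ATP plus DMSO, high control DMSO only; replication: one well per compound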
OX1R antag-2: blocks the human orexin 1 receptor; O43613; CHO/OX1R cells, Fluo-8 calcium fluorescence, orexin A; 0.43% of 330,000 active; inhibition, % at 5 µM;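 active = inhibition above its plate's threshold, mean inhibition of all tested compounds on the plate plus 3 SD, cut at about 37% in these data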
GPR7 antagonist: antagonists of human GPR7 (neuropeptides B/W receptor 1); GPR7-expressing cells, fluorescence antagonist assay; inhibition, % at 4.4 µM; 1.1% of 290,000 active; AID 1861; in the data active = inhibition above about 16%, passing the limit was not always enough;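 note: cells stimulated with the agonist NPW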
OX1R HTRF confirm: OX1R (human) antagonism, HTRF confirmed | shares compounds with OX1R antag-1 | OX1R-expressing cells, HTRF antagonist assay | inhibition, % at 6.6 µM | 49% of 1,800 active | AID 492964; in the data active = inhibition above about 55%;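 note: CHO cells expressing OX1R stimulated with orexin A at about EC80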
CHO-K1 HTRF cnt: signal in parental CHO-K1 cells, OX1R antagonist counter-screen; 48% of 1,800 active; HTRF counterscreen; shares compounds with OX1R antag-1; inhibition, % at 6.6 µM; in the data active = inhibition above about 17%
Of the large screens only hits and unclear results are named; the others gave an inactive call (follow-up assays come after a bar, where shown). Shown are actives, neighbours in structure and some others; about 4.6% of the full set was active somewhere.

NS(=O)(=O)c1ccc(O)c(NC(=O)c2ccc([N+](=O)[O-])cc2)c1	OX1R antag-1 92 | OX1R HTRF confirm inactive | CHO-K1 HTRF cnt 47
Cc1cc(/C=N/n2c(COc3ccccc3)nc3ccccc3c2=O)c(O)c([N+](=O)[O-])c1	OX1R antag-1 92 | OX1R HTRF confirm inactive | CHO-K1 HTRF cnt inactive
CCN(CC)c1ccc(C(=O)OCC(=O)NC(C)(C)C)cc1	none
O=C(c1ccc2c(c1)C(=O)N(CCCO)C2=O)c1ccc2c(c1)C(=O)N(CCCO)C2=O	OX1R antag-1 149 | OX1R HTRF confirm 56 | CHO-K1 HTRF cnt 67
O=C(CN1C(=O)S/C(=C/c2cccs2)C1=O)N1CCOCC1	OX1R antag-1 86 | OX1R HTRF confirm inactive | CHO-K1 HTRF cnt 29
CC1CCc2nc(NC(=O)CSc3nc4ccccc4o3)sc2C1 (centres undefined)	OX1R antag-1 89 | OX1R HTRF confirm inactive | CHO-K1 HTRF cnt inactive
COc1ccc(C(C(=O)NC2CCCC2)N(C(=O)c2ccco2)c2ccccc2OC)cc1 (centres undefined)	none
O=C(CCN1C(=O)c2cccc3cccc(c23)C1=O)NC1CCS(=O)(=O)C1 (centres undefined)	OX1R antag-1 79 | OX1R HTRF confirm inactive | CHO-K1 HTRF cnt 54
N/C(=N/OC(=O)c1cccc([N+](=O)[O-])c1)c1cccc([N+](=O)[O-])c1	none
COc1ccccc1OCC(=O)Nc1ccc(S(=O)(=O)N2CCCCCC2)cc1	none
Cc1nc2[nH]onc2c2nccc(=O)c12	OX1R antag-1 121 | OX1R HTRF confirm inactive | CHO-K1 HTRF cnt 38
CCN1/C(=C/c2ccc3cc(C)cc(C)c3[n+]2CC)Sc2cc(C)ccc21	none (no result: OX1R antag-1, CHO parental Ca, OX1R antag-2)
CCN1CCN(C(=O)/C=C/c2ccc([N+](=O)[O-])cc2)CC1	OX1R antag-1 97 | OX1R HTRF confirm inactive | CHO-K1 HTRF cnt 59
CCC(CC)C(=O)Nc1cccc(SC)c1	none
Cc1cc(F)ccc1NCc1cc2c(cc1[N+](=O)[O-])OCO2	OX1R antag-1 85 | OX1R HTRF confirm inactive | CHO-K1 HTRF cnt 21
COc1ccccc1-c1ccc([C@@H]2C[C@H]3[C@H](CON3C)CN2CC2CCCCC2)cc1	none (no result: OX1R antag-1, CHO parental Ca, OX1R antag-2, GPR7 antagonist)
CCOc1ccc(N(Cc2cc3cc(OC)ccc3[nH]c2=O)S(C)(=O)=O)cc1	none
COc1ccc(-c2cc(NC(C)=O)c3ncc(-c4ccc(OC)c(OC)c4)n3c2)cc1OC	none (no result: OX1R antag-1, CHO parental Ca, OX1R antag-2, GPR7 antagonist)
Cc1cccc(CCNC(=O)CCS(=O)(=O)c2cc3c(cc2C)NC(=O)CO3)c1	none
O=C(CCS(=O)(=O)c1cccc2nonc12)N1CCOCC1	OX1R antag-1 99 | OX1R HTRF confirm inactive | CHO-K1 HTRF cnt 69
CC(=O)c1ccc(S(=O)(=O)N2CCN(S(=O)(=O)c3ccccc3C(F)(F)F)CC2)cc1	none
NC(=O)C1CCN(C2=C(NS(=O)(=O)c3ccccc3)C(=O)c3ccccc3C2=O)CC1	OX1R antag-1 129 | OX1R HTRF confirm 59 | CHO-K1 HTRF cnt 76
Cc1ccc(NC(=S)N(CCCN2CCCC2)Cc2cccn2Cc2ccc(Cl)cc2)cc1Cl	none
Cc1nonc1C(=O)N/N=C/c1ccc([N+](=O)[O-])o1	OX1R antag-1 144 | OX1R HTRF confirm inactive | CHO-K1 HTRF cnt 81
Cc1ccn2cc(-c3cccc(NC(=O)c4ccccc4)c3)nc2c1	OX1R antag-1 78 | OX1R HTRF confirm 62 | CHO-K1 HTRF cnt inactive
CC(C)(C)NS(=O)(=O)c1ccc(CCC(=O)NCc2cccnc2)cc1	none
COc1cccc(NC(=O)Cc2nc(-c3ccccc3)sc2-c2ccc(C)cc2)c1	none
Cc1ccccc1Nc1nc(N)nc(COC(=O)c2cccc(S(=O)(=O)N(C)C)c2)n1	none
CN(C)S(=O)(=O)c1cccc2c1C(=O)c1ccccc1C2=O	OX1R antag-1 105 | OX1R HTRF confirm inactive | CHO-K1 HTRF cnt inactive
CC(=O)Nc1ccc2oc(-c3ccccc3Br)nc2c1	OX1R antag-1 78 | OX1R HTRF confirm inactive | CHO-K1 HTRF cnt inactive
